According to ChEMBL document CHEMBL4834402, “Discovery of TAK-981, a First-in-Class Inhibitor of SUMO-Activating Enzyme for the Treatment of Cancer” (J Med Chem, 2021):

Key:
[1] = biological target: T1, SUMO-activating enzyme (Homo sapiens, UniProt Q9UBT2); assay: Inhibition of recombinant SAE (unknown origin) assessed as reduction in transfer of SUMO1 to UBC9 using SUMO1 as a substrate in presence of ATP at Km concentration by HTRF assay; type: protein-complex assay
How it was run: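 HTRF transthiolation assay measuring transfer of SUMO1 to UBC9, the E2 for SAE.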

[2] = Inhibition of recombinant UAE (unknown origin) in presence of ATP at Km concentration by HTRF assay; design: species or system Homo sapiens
[3] = biological target: T2, NEDD8 activating enzyme (Homo sapiens, UniProt Q8TBC4); assay: Inhibition of recombinant NAE (unknown origin) in presence of ATP at Km concentration by HTRF assay; type: protein-complex assay
T2 sequence (Q8TBC4 whole entry): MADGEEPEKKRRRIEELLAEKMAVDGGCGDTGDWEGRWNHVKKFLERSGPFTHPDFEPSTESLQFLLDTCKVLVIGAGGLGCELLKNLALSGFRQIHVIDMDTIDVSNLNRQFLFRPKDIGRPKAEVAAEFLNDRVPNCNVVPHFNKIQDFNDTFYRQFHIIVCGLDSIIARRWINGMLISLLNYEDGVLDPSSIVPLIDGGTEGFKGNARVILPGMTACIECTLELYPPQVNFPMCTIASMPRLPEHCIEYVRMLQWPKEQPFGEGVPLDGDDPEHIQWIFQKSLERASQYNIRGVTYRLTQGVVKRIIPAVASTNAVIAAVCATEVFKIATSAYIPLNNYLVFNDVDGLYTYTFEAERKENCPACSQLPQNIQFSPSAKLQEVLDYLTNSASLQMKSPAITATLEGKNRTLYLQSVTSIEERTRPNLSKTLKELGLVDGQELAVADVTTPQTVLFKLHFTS
T2 sequence (Q13564 whole entry): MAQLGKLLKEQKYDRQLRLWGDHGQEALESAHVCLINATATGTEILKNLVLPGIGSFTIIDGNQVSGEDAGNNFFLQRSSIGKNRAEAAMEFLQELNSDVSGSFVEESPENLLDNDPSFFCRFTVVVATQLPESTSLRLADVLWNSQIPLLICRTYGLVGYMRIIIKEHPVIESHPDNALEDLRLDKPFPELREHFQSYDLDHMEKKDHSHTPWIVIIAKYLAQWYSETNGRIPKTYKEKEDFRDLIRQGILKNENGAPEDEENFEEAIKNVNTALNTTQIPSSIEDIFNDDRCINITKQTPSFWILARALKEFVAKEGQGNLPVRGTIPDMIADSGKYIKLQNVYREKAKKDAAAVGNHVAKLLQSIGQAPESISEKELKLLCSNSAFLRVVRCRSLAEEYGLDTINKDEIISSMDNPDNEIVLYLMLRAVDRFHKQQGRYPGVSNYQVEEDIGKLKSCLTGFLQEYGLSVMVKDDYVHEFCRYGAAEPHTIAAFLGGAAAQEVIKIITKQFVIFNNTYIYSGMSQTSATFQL

[4] = biological target: T1, SUMO-activating enzyme; assay: Inhibition of SAE in human HCT116 cells assessed as reduction in redistribution of SUMO2/3 proteins from nucleus to cytosol incubated for 4 hrs by immunofluorescence assay; type: cell-based, HCT-116
How it was run: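 HCT-116 cells exposed to compound across a concentration range for 4 h, then stained with anti-SUMO2/3 monoclonal antibody. Automated imaging scored the nuclear (inner) to cytoplasmic (outer) SUMO2/3 ratio. IC50 taken from the dose response.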

T1 sequence (Q9UBE0 whole entry): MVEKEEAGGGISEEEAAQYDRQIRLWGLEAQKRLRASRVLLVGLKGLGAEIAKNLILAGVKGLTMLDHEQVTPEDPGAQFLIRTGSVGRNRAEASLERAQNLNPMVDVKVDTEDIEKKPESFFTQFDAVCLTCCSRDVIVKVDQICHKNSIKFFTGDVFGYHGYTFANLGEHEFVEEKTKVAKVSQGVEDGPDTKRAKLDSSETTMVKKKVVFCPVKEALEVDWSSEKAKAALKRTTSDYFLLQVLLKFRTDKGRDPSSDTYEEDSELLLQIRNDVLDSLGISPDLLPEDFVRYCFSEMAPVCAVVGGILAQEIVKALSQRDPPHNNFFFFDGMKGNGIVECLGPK
T1 sequence (Q9UBT2 whole entry): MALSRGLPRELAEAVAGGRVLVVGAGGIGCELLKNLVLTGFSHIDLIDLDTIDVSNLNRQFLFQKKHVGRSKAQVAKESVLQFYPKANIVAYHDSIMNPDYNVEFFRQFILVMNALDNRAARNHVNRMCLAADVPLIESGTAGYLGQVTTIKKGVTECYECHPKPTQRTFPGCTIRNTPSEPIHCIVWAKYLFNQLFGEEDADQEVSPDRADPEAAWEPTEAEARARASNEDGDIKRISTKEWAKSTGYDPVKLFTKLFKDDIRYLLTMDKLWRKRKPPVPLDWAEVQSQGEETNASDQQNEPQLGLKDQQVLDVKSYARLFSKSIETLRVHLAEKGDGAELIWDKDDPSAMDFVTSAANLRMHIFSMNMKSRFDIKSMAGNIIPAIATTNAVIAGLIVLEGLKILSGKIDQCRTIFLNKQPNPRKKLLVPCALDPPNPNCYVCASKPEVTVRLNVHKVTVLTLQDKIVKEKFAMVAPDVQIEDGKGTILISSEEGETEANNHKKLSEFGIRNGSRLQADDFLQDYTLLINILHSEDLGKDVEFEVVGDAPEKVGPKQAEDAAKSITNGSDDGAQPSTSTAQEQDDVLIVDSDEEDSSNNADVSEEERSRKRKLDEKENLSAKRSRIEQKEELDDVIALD

| SMILES | IC50 [1] [nM] | IC50 [2] [nM] | IC50 [3] [nM] | IC50 [4] [nM] |
| --- | --- | --- | --- | --- |
| NS(=O)(=O)OC[C@H]1C[C@@H](Nc2ncncc2C(=O)c2ccn(Cc3ccc(Cl)cc3)n2)C[C@@H]1O | 5.1 | > 1000 | > 1000 | 1880 |
| NS(=O)(=O)OC[C@H]1C[C@@H](Nc2ncncc2C(=O)c2ccn(Cc3ccccc3)n2)C(F)(F)[C@@H]1O | 3.9 | > 1000 | > 1000 | 249 |
| NS(=O)(=O)OC[C@H]1C[C@@H](Nc2ncncc2C(=O)c2ccn(Cc3cccc(F)c3)n2)C[C@@H]1O | 2.9 | > 1000 | 357 | 515 |
| NS(=O)(=O)OC[C@H]1C[C@@H](Nc2ncncc2C(=O)c2ccn(Cc3cccc(Cl)c3)n2)C[C@@H]1O | 0.7 | > 1000 | 242 | 20 |
| NS(=O)(=O)OC[C@H]1C[C@@H](Nc2ncncc2C(=O)c2ccn(-c3ccccc3)n2)C[C@@H]1O | 67 | 468 | 32 | > 1000 |
| NS(=O)(=O)OC[C@H]1C[C@@H](Nc2ncncc2C(=O)c2ccn(Cc3cccc(C(F)(F)F)c3)n2)C[C@@H]1O | 1.1 | > 1000 | 695 | 39 |
| NS(=O)(=O)OC[C@H]1C[C@@H](Nc2ncncc2C(=O)c2cc(C3OCCc4c(Cl)cccc43)cs2)C[C@@H]1O (stereo partly drawn) | 1.7 | > 1000 | 265 | 76 |
| NS(=O)(=O)OC[C@H]1C[C@@H](Nc2ncncc2C(=O)c2csc(Cc3cccc(Br)c3)c2)C[C@@H]1O | 18 | > 1000 | 523 | 4930 |
| NS(=O)(=O)OC[C@H]1C[C@@H](Nc2ncncc2C(=O)c2ccn(Cc3cccc(Cl)n3)n2)C[C@@H]1O | 1 | > 1000 | 478 | 66 |
| NS(=O)(=O)OC[C@H]1C[C@@H](Nc2ncncc2C(=O)c2cc(C3NCc4ccc(Cl)cc43)cs2)C[C@@H]1O (stereo partly drawn) | 1.6 | > 1000 | > 1000 | 312 |
| NS(=O)(=O)OC[C@H]1C[C@@H](Nc2ncncc2C(=O)c2ccn(Cc3cccc(OC(F)(F)F)c3)n2)C[C@@H]1O | 2.1 | > 1000 | > 1000 | 78 |
| NS(=O)(=O)OC[C@H]1C[C@@H](Nc2ncncc2C(=O)c2cc(C3OCc4ccc(Cl)cc43)c(Cl)s2)C[C@@H]1O (stereo partly drawn) | 3 | > 1000 | > 1000 | 163 |
| C#Cc1cccc(Cn2ccc(C(=O)c3cncnc3N[C@@H]3C[C@H](COS(N)(=O)=O)[C@@H](O)C3)n2)c1 | 1.1 | > 1000 | 304 | 22 |
| NS(=O)(=O)OC[C@H]1C[C@@H](Nc2ncncc2C(=O)c2ccn(Cc3ccccc3)n2)[C@H](F)[C@@H]1O | 3.8 | > 1000 | 334 | 517 |
| NS(=O)(=O)OC[C@H]1C[C@@H](Nc2ncncc2C(=O)c2cc(Cc3cccc(Cl)c3)cs2)C[C@@H]1O | – | > 1000 | 64 | – |
| CN(C)C(c1cccc(Cl)c1)c1csc(C(=O)c2cncnc2N[C@@H]2C[C@H](COS(N)(=O)=O)[C@@H](O)C2)c1 (stereo partly drawn) | 25 | > 1000 | > 1000 | 4170 |
| NS(=O)(=O)OC[C@H]1C[C@@H](Nc2ncncc2C(=O)c2ccn(Cc3ccccc3)n2)[C@@H](F)[C@@H]1O | 2.3 | 492 | 688 | 260 |
| NS(=O)(=O)OC[C@H]1C[C@@H](Nc2ncncc2C(=O)c2cc(Cc3cccc(Br)c3)cs2)C[C@@H]1O | – | > 1000 | 91 | – |
| Cc1sc(C(=O)c2cncnc2N[C@@H]2C[C@H](COS(N)(=O)=O)[C@@H](O)C2)cc1C1OCCc2ccc(Cl)cc21 (stereo in doubt; 47) | 11 | – | 87 | 3880 |
| NS(=O)(=O)OC[C@H]1C[C@@H](Nc2ncncc2C(=O)c2ccc(Cc3cccc(Br)c3)o2)C[C@@H]1O | – | > 1000 | 267 | – |
